ChEMBL document CHEMBL3414496, “Synthesis and biological evaluation of novel 2-heteroarylimino-1,3-thiazolidin-4-ones as potential anti-tumor agents” (Eur J Med Chem, 2015)
Active and inactive are the calls of the source. The calls are words filed in the database; no cut-off is given here.

Test system: HT-29
Assay: Induction of redox status changes in human HT-29 cells assessed as ROS content in presence of 1 mM ascorbic acid by DCF-DA staining based fluorescence assay (reference value: 65.7 +/- 4.7%)
Conditions: not given

| SMILES | Activity [%] |
| --- | --- |
| COc1ccc(/C=C2\S/C(=N\c3csc(-c4ccc(Cl)cc4)c3)NC2=O)cc1OC | 112.1 |
| Cc1ccc(/C=C2\S/C(=N\c3csc(-c4ccc(Cl)cc4)c3)NC2=O)cc1 | 102.5 |

Test system: HT-29
Assay: Induction of ROS generation in human HT-29 cells at cytotoxic IC50 level after 4 hrs by DCF-DA staining based fluorescence assay
Assay type: functional, cell-based
Conditions: not given
Summary of the method: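 HT29 cells treated two days after seeding, then loaded with 50 µM DCF-DA for 15 min at 37°C. Cells trypsinized, washed and resuspended in PBS, and 30 000 cells/sample read by flow cytometry (FL-1). Expressed as % of DMSO-treated cells; […] for 1 h served as positive control. Triplicates from three independent experiments.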

| SMILES | Activity |
| --- | --- |
| COc1ccc(/C=C2\S/C(=N\c3csc(-c4ccc(Cl)cc4)c3)NC2=O)cc1OC | Active |
| Cc1ccc(/C=C2\S/C(=N\c3csc(-c4ccc(Cl)cc4)c3)NC2=O)cc1 | Active |

Test system: HT-29
Assay: Induction of redox status changes in human HT-29 cells assessed as GSH content by fluorescence based microtiter plate method (reference value: 100%)
Assay type: functional
Conditions: not given
Summary of the method: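 HT29 cells exposed 48 h after seeding for 24 h, then extracted into ice-cold 10% perchloric acid with 2 mM EDTA and spun at 15 000 g. GSH in the supernatant measured by a fluorescence microtiter plate method; pellet protein measured by modified Lowry. Values in nmol GSH/mg protein, shown as % of DMSO controls. Triplicates from three experiments.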

| SMILES | Activity [%] |
| --- | --- |
| COc1ccc(/C=C2\S/C(=N\c3csc(-c4ccc(Cl)cc4)c3)NC2=O)cc1OC | 108.1 |
| Cc1ccc(/C=C2\S/C(=N\c3csc(-c4ccc(Cl)cc4)c3)NC2=O)cc1 | 73.9 |

Test system: HT-29
Assay: Induction of cell cycle arrest in human HT-29 cells assessed as accumulation at S phase by propidium iodide staining based flow cytometry (reference value: 23.9 +/- 0.3%)
Assay type: functional
Conditions: not given

| SMILES | Activity [%] |
| --- | --- |
| COc1ccc(/C=C2\S/C(=N\c3csc(-c4ccc(Cl)cc4)c3)NC2=O)cc1OC | 11.3 |
| Cc1ccc(/C=C2\S/C(=N\c3csc(-c4ccc(Cl)cc4)c3)NC2=O)cc1 | 14.8 |

Test system: HT-29
Assay: Induction of nuclear fragmentation in human HT-29 cells incubated for 2 days by DAPI staining based UV fluorescent microscopy
Assay type: functional, cell-based
Conditions: not given
Summary of the method: (§1)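 HT29 cells in 35 mm dishes treated over two days, fixed in 70% ethanol for 5 min and rinsed with PBS. Stained with 1 µM DAPI in PBS for 15 min and imaged by UV fluorescence microscopy for nuclear morphology.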

| SMILES | Activity |
| --- | --- |
| COc1ccc(/C=C2\S/C(=N\c3csc(-c4ccc(Cl)cc4)c3)NC2=O)cc1OC | Active |
| Cc1ccc(/C=C2\S/C(=N\c3csc(-c4ccc(Cl)cc4)c3)NC2=O)cc1 | Active |

Test system: HT-29
Assay: Growth inhibition of human HT-29 cells at cytotoxic IC50 level after 3 days by trypan blue dye exclusion assay
Assay type: functional
Conditions: not given
Summary of the method: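 HT29 cells treated 48 h after seeding, dosed daily with daily medium change over three days; drug diluted in DMSO, controls 0.1% (v/v) DMSO. Cells trypsinized, mixed 1:1 with 0.04% trypan blue, live cells counted by hematimeter. Reported as mitotic index (treated/DMSO count); triplicates from two independent experiments.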

| SMILES | growth inhibition (GI) [%] |
| --- | --- |
| COc1ccc(/C=C2\S/C(=N\c3csc(-c4ccc(Cl)cc4)c3)NC2=O)cc1OC | 90 |
| Cc1ccc(/C=C2\S/C(=N\c3csc(-c4ccc(Cl)cc4)c3)NC2=O)cc1 | 90 |

Test system: HT-29
Assay: Induction of autophagy in human HT-29 cells assessed as increase in beclin-1 protein expression by Western blotting method
Assay type: functional, cell-based
Conditions: not given
Summary of the method: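 HT29 cells in flasks treated over two days. Total protein homogenates immunoblotted with anti-beclin-1 (1:500), with GAPDH as loading control.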

| SMILES | Activity |
| --- | --- |
| COc1ccc(/C=C2\S/C(=N\c3csc(-c4ccc(Cl)cc4)c3)NC2=O)cc1OC | Active |
| Cc1ccc(/C=C2\S/C(=N\c3csc(-c4ccc(Cl)cc4)c3)NC2=O)cc1 | Active |

Test system: HT-29
Assay: Induction of mitochondrial membrane potential loss in human HT-29 cells incubated for 2 days by JC1 staining based UV fluorescent microscopy
Assay type: functional, cell-based
Conditions: not given
Summary of the method: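 HT29 cells in dishes exposed to test agents, then 1 µM JC-1 added to the medium for 15 min at 37°C. Cells washed with warm PBS and imaged by fluorescence microscopy for J-aggregates (red channel). 50 µM CCCP for 15 min served as depolarization control.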

| SMILES | Activity |
| --- | --- |
| COc1ccc(/C=C2\S/C(=N\c3csc(-c4ccc(Cl)cc4)c3)NC2=O)cc1OC | Active |
| Cc1ccc(/C=C2\S/C(=N\c3csc(-c4ccc(Cl)cc4)c3)NC2=O)cc1 | Active |

Test system: HT-29
Assay: Induction of chromatin condensation in human HT-29 cells incubated for 2 days by DAPI staining based UV fluorescent microscopy
Assay type: functional, cell-based
Conditions: not given
Summary of the method: as §1

| SMILES | Activity |
| --- | --- |
| COc1ccc(/C=C2\S/C(=N\c3csc(-c4ccc(Cl)cc4)c3)NC2=O)cc1OC | Active |
| Cc1ccc(/C=C2\S/C(=N\c3csc(-c4ccc(Cl)cc4)c3)NC2=O)cc1 | Active |

Test system: MDA-MB-231
Assay: Cytotoxicity against human MDA-MB-231 cells after 72 hrs by MTT assay
Assay type: functional, cell-based
Conditions: MDA-MB-231, 72 h
Summary of the method: (§2)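 Cells seeded at 10^4/well, exposed 24 h later to graded concentrations (0.01–100 µM) for 72 h at 37°C; MTT 0.5 mg/ml for 2 h, formazan dissolved in DMSO, absorbance at 570 nm. […] Colon lines in DMEM, breast lines in RPMI, both with 10% FCS.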

| SMILES | IC50 [nM] |
| --- | --- |
| COc1ccc(/C=C2\S/C(=N\c3csc(-c4ccc(Cl)cc4)c3)NC2=O)cc1OC | 1900 |
| Cc1ccc(/C=C2\S/C(=N\c3csc(-c4ccc(Cl)cc4)c3)NC2=O)cc1 | 900 |

Test system: HT-29
Assay: Induction of cell cycle arrest in human HT-29 cells assessed as accumulation at G0/G1 phase by propidium iodide staining based flow cytometry (reference value: 46.1 +/- 0.4%)
Assay type: functional
Conditions: not given

| SMILES | Activity [%] |
| --- | --- |
| COc1ccc(/C=C2\S/C(=N\c3csc(-c4ccc(Cl)cc4)c3)NC2=O)cc1OC | 2.3 |
| Cc1ccc(/C=C2\S/C(=N\c3csc(-c4ccc(Cl)cc4)c3)NC2=O)cc1 | 1.2 |

Test system: HT-29
Assay: Induction of autophagy in human HT-29 cells assessed as increase in acidic vesicles by acridine orange staining based flow cytometry
Assay type: functional, cell-based
Conditions: not given
Summary of the method: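 HT29 cells treated for two days with daily medium changes, stained with 1 µg/ml acridine orange for 15 min, then trypsinized and suspended in PBS. FL-3 fluorescence read by flow cytometry on 30 000 cells/sample and expressed in arbitrary units relative to DMSO-treated cells. Triplicates from three independent experiments.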

| SMILES | Activity |
| --- | --- |
| COc1ccc(/C=C2\S/C(=N\c3csc(-c4ccc(Cl)cc4)c3)NC2=O)cc1OC | Active |
| Cc1ccc(/C=C2\S/C(=N\c3csc(-c4ccc(Cl)cc4)c3)NC2=O)cc1 | Active |

Test system: HT-29
Assay: Induction of cell cycle arrest in human HT-29 cells assessed as accumulation at subG1 phase by propidium iodide staining based flow cytometry (reference value: 6.9 +/- 0.5%)
Assay type: functional
Conditions: not given

| SMILES | Activity [%] |
| --- | --- |
| COc1ccc(/C=C2\S/C(=N\c3csc(-c4ccc(Cl)cc4)c3)NC2=O)cc1OC | 20.6 |
| Cc1ccc(/C=C2\S/C(=N\c3csc(-c4ccc(Cl)cc4)c3)NC2=O)cc1 | 21.5 |

Test system: HT-29
Assay: Induction of cell cycle arrest in human HT-29 cells assessed as accumulation at G2/M phase by propidium iodide staining based flow cytometry (reference value: 30 +/- 2%)
Assay type: functional
Conditions: not given

| SMILES | Activity [%] |
| --- | --- |
| COc1ccc(/C=C2\S/C(=N\c3csc(-c4ccc(Cl)cc4)c3)NC2=O)cc1OC | 86.4 |
| Cc1ccc(/C=C2\S/C(=N\c3csc(-c4ccc(Cl)cc4)c3)NC2=O)cc1 | 84 |

Test system: HT-29
Assay: Induction of redox status changes in human HT-29 cells assessed as RNS content by DAF-2DA staining based fluorescence assay (reference value: 100%)
Assay type: functional
Conditions: not given
Summary of the method: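 HT29 cells treated two days after seeding, then loaded with 1 µM DAF-2DA for 30 min at 37°C. Cells trypsinized and resuspended in PBS, and 30 000 cells/sample measured by flow cytometry (FL-1). Expressed as % of DMSO-treated cells. Triplicates from three independent experiments.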

| SMILES | Activity [%] |
| --- | --- |
| COc1ccc(/C=C2\S/C(=N\c3csc(-c4ccc(Cl)cc4)c3)NC2=O)cc1OC | 116.3 |
| Cc1ccc(/C=C2\S/C(=N\c3csc(-c4ccc(Cl)cc4)c3)NC2=O)cc1 | 155 |

Test system: HT-29
Assay: Induction of redox status changes in human HT-29 cells assessed as RNS content by DHR123 staining based fluorescence assay (reference value: 100%)
Assay type: functional
Conditions: not given
Summary of the method: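 HT29 cells treated two days after seeding, then loaded with 25 µM DHR for 20 min at 37°C. Cells trypsinized and resuspended in PBS, and 30 000 cells/sample read by flow cytometry (FL-1). Expressed as % of DMSO controls. Triplicates from three independent experiments.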

| SMILES | Activity [%] |
| --- | --- |
| COc1ccc(/C=C2\S/C(=N\c3csc(-c4ccc(Cl)cc4)c3)NC2=O)cc1OC | 83.6 |
| Cc1ccc(/C=C2\S/C(=N\c3csc(-c4ccc(Cl)cc4)c3)NC2=O)cc1 | 95 |

Test system: HT-29
Assay: Cytotoxicity against human HT-29 cells after 72 hrs by MTT assay
Assay type: functional, cell-based
Conditions: HT-29, 72 h
Summary of the method: as §2

| SMILES | IC50 [nM] |
| --- | --- |
| COc1ccc(/C=C2\S/C(=N\c3csc(-c4ccc(Cl)cc4)c3)NC2=O)cc1OC | 10900 |
| Cc1ccc(/C=C2\S/C(=N\c3csc(-c4ccc(Cl)cc4)c3)NC2=O)cc1 | 6400 |

Test system: not listed separately
Assay: Cytotoxicity against human HCT116 cells after 72 hrs by MTT assay
Assay type: functional, cell-based
Conditions: HCT-116, 72 h
Summary of the method: as §2

| SMILES | IC50 [nM] |
| --- | --- |
| COc1ccc(/C=C2\S/C(=N\c3csc(-c4ccc(Cl)cc4)c3)NC2=O)cc1OC | 1700 |
| Cc1ccc(/C=C2\S/C(=N\c3csc(-c4ccc(Cl)cc4)c3)NC2=O)cc1 | 1000 |

Test system: MCF7
Assay: Cytotoxicity against human MCF7 cells after 72 hrs by MTT assay
Assay type: functional, cell-based
Conditions: MCF7, 72 h
Summary of the method: as §2

| SMILES | IC50 [nM] |
| --- | --- |
| COc1ccc(/C=C2\S/C(=N\c3csc(-c4ccc(Cl)cc4)c3)NC2=O)cc1OC | 7600 |
| Cc1ccc(/C=C2\S/C(=N\c3csc(-c4ccc(Cl)cc4)c3)NC2=O)cc1 | 900 |

Test system: SW-620
Assay: Cytotoxicity against human SW620 cells after 72 hrs by MTT assay
Assay type: functional, cell-based
Conditions: SW-620, 72 h
Summary of the method: as §2

| SMILES | IC50 [nM] |
| --- | --- |
| COc1ccc(/C=C2\S/C(=N\c3csc(-c4ccc(Cl)cc4)c3)NC2=O)cc1OC | > 50000 |
| Cc1ccc(/C=C2\S/C(=N\c3csc(-c4ccc(Cl)cc4)c3)NC2=O)cc1 | 1500 |

Test system: HT-29
Assay: Reduction in cell growth of human HT-29 cells at cytotoxic IC50 level after 3 days by trypan blue dye exclusion assay
Assay type: functional, cell-based
Conditions: not given
Summary of the method: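 HT29 cells treated daily from 48 h after seeding, over three days with daily medium changes, in 0.1% (v/v) DMSO vehicle. Cells trypsinised, mixed 1:1 with 0.04% trypan blue, and living cells counted by haemocytometer under microscope. Mitotic index is treated count relative to DMSO control. Triplicate determinations, two independent experiments, mean ± S.E.M.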

| SMILES | inhibition |
| --- | --- |
| COc1ccc(/C=C2\S/C(=N\c3csc(-c4ccc(Cl)cc4)c3)NC2=O)cc1OC | Active |
| Cc1ccc(/C=C2\S/C(=N\c3csc(-c4ccc(Cl)cc4)c3)NC2=O)cc1 | Active |

Test system: HT-29
Assay: Reduction in cell viability of human HT-29 cells assessed as reduction in living cell level at cytotoxic IC50 level after 24 to 48 hrs by DCF-DA and propidium iodide staining based flow cytometry
Assay type: functional
Conditions: not given
Summary of the method: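 HT29 cells treated two days after seeding, then loaded together with 50 µM DCF-DA and 25 µg/mL propidium iodide for 15 min at 37°C. Cells trypsinised, washed and resuspended in PBS; 30 000 cells per sample read by flow cytometry (FL-1, FL-3). Viable cells (PI-negative, DCF-positive) given as % of total events. Triplicates, two independent experiments.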

| SMILES | inhibition |
| --- | --- |
| COc1ccc(/C=C2\S/C(=N\c3csc(-c4ccc(Cl)cc4)c3)NC2=O)cc1OC | Active |
| Cc1ccc(/C=C2\S/C(=N\c3csc(-c4ccc(Cl)cc4)c3)NC2=O)cc1 | Active |
